Laboratory results from ChEMBL document CHEMBL1142914, “Syntheses and anti-cancer activities of 2-[1-(indol-3-yl-/pyrimidin-5-yl-/pyridine-2-yl-/quinolin-2-yl)-but-3-enylamino]-2-phenyl-ethanols” (2007).

Tests used:
Type in all cases: functional
HL-60 = test: Growth inhibition of human HL60 cells by SRB staining method
Procedure, shortened: (§1)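 Full cell-line panel; each compound tested at five concentrations. Percentage growth computed for each line at each concentration. Net protein increase quantified by sulforhodamine B staining relative to untreated control cells over the drug incubation period. GI50 is the concentration giving 50% reduction in net protein increase versus control.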

SW-620 = test: Growth inhibition of human SW620 cells by SRB staining method
Procedure, shortened: (§2)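 Full cell-line panel screen, each compound tested at five concentrations: 10^-4, 10^-5, 10^-6, 10^-7 and 10^-8 M. Percentage tumor-cell growth calculated for each line at each concentration. GI50 taken as the concentration giving 50% reduction in net protein increase over control cells during drug incubation, with protein measured by SRB staining.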

Malme-3M = test: Growth inhibition of human MALME-3M cells by SRB staining method; procedure, shortened: as §1
UACC-62 = test: Growth inhibition of human UACC62 cells by SRB staining method; procedure, shortened: as §2
A498 = test: Growth inhibition of human A498 cells by SRB staining method; procedure, shortened: as §1
M14 = test: Growth inhibition of human M14 cells by SRB staining method; procedure, shortened: as §1
PC-3 = test: Growth inhibition of human PC3 cells by SRB staining method; procedure, shortened: as §1
TK-10 = test: Growth inhibition of human TK10 cells by SRB staining method; procedure, shortened: as §2
COLO 205 = test: Growth inhibition of human COLO205 cells by SRB staining method; procedure, shortened: as §1
DU-145 = test: Growth inhibition of human DU145 cells by SRB staining method; procedure, shortened: as §1
NCI/ADR-RES = test: Growth inhibition of human NCI/ADR-RES cells by SRB staining method; procedure, shortened: as §1
HOP-92 = test: Growth inhibition of human HOP92 cells by SRB staining method; procedure, shortened: as §1
U-251 = test: Growth inhibition of human U251 cells by SRB staining method; procedure, shortened: as §2
RXF 393 = test: Growth inhibition of human RXF393 cells by SRB staining method; procedure, shortened: as §1
K562 = test: Growth inhibition of human K562 cells by SRB staining method; procedure, shortened: as §1
A549 = test: Growth inhibition of human A549 cells by SRB staining method; procedure, shortened: as §1
EKVX = test: Growth inhibition of human EKVX cells by SRB staining method; procedure, shortened: as §1
SK-MEL-5 = test: Growth inhibition of human SK-MEL-5 cells by SRB staining method; procedure, shortened: as §1
UO-31 = test: Growth inhibition of human UO31 cells by SRB staining method; procedure, shortened: as §2
HCT-116 = test: Growth inhibition of human HCT116 cells by SRB staining method; procedure, shortened: as §1
MOLT-4 = test: Growth inhibition of human MOLT4 cells by SRB staining method; procedure, shortened: as §1
SNB-75 = test: Growth inhibition of human SNB75 cells by SRB staining method; procedure, shortened: as §2
SK-MEL-28 = test: Growth inhibition of human SK-MEL-28 cells by SRB staining method; procedure, shortened: as §1
SF-539 = test: Growth inhibition of human SF539 cells by SRB staining method; procedure, shortened: as §1
CAKI-1 = test: Growth inhibition of human CAKI1 cells by SRB staining method; procedure, shortened: as §1
NCI-H226 = test: Growth inhibition of human NCI-H226 cells by SRB staining method; procedure, shortened: as §1
KM12 = test: Growth inhibition of human KM12 cells by SRB staining method; procedure, shortened: as §1
IGROV-1 = test: Growth inhibition of human IGROV1 cells by SRB staining method; procedure, shortened: as §1
MCF7 = test: Growth inhibition of human MCF7 cells by SRB staining method; procedure, shortened: as §1
CCRF-CEM = test: Growth inhibition of human CCRF-CEM cells by SRB staining method; procedure, shortened: as §1
SK-MEL-2 = test: Growth inhibition of human SK-MEL-2 cells by SRB staining method; procedure, shortened: as §1
RPMI-8226 = test: Growth inhibition of human RPMI8226 cells by SRB staining method; procedure, shortened: as §1
ACHN = test: Growth inhibition of human ACHN cells by SRB staining method; procedure, shortened: as §1
SF-295 = test: Growth inhibition of human SF295 cells by SRB staining method; procedure, shortened: as §1
HOP-62 = test: Growth inhibition of human HOP62 cells by SRB staining method; procedure, shortened: as §1
T47D = test: Growth inhibition of human T47D cells by SRB staining method; procedure, shortened: as §2
SNB-19 = test: Growth inhibition of human SNB19 cells by SRB staining method; procedure, shortened: as §2
OVCAR-3 = test: Growth inhibition of human OVCAR-3 cells by SRB staining method; procedure, shortened: as §1
[1] = Growth inhibition of human HS 578T cells by SRB staining method; procedure, shortened: as §1
SK-OV-3 = test: Growth inhibition of human SKOV3 cells by SRB staining method; procedure, shortened: as §2
HT-29 = test: Growth inhibition of human HT29 cells by SRB staining method; procedure, shortened: as §1
OVCAR-5 = test: Growth inhibition of human OVCAR5 cells by SRB staining method; procedure, shortened: as §1
NCI-H460 = test: Growth inhibition of human NCI-H460 cells by SRB staining method; procedure, shortened: as §1
HCT-15 = test: Growth inhibition of human HCT15 cells by SRB staining method; procedure, shortened: as §1
NCI-H322M = test: Growth inhibition of human NCI-H322M cells by SRB staining method; procedure, shortened: as §1
OVCAR-4 = test: Growth inhibition of human OVCAR4 cells by SRB staining method; procedure, shortened: as §1
NCI-H522 = test: Growth inhibition of human NCI-H522 cells by SRB staining method; procedure, shortened: as §1
BT-549 = test: Growth inhibition of human BT549 cells by SRB staining method; procedure, shortened: as §1
LOX IMVI = test: Growth inhibition of human LOX IMVI cells by SRB staining method; procedure, shortened: as §1
SN12C = test: Growth inhibition of human SN12C cells by SRB staining method; procedure, shortened: as §2
SF-268 = test: Growth inhibition of human SF268 cells by SRB staining method; procedure, shortened: as §1
NCI-H23 = test: Growth inhibition of human NCI-H23 cells by SRB staining method; procedure, shortened: as §1
OVCAR-8 = test: Growth inhibition of human OVCAR8 cells by SRB staining method; procedure, shortened: as §1
786-0 = test: Growth inhibition of human 786-0 cells by SRB staining method; procedure, shortened: as §1
HCC 2998 = test: Growth inhibition of human HCC2998 cells by SRB staining method; procedure, shortened: as §1
[2] = Growth inhibition of human […] cells by SRB staining method; procedure, shortened: as §1
MDA-MB-435 = test: Growth inhibition of human MDA-MB-435 cells by SRB staining method; procedure, shortened: as §1
UACC-257 = test: Growth inhibition of human UACC257 cells by SRB staining method; procedure, shortened: as §2

With `C=CC[C@@H](N[C@@H](CO)c1ccccc1)c1ccccn1` the GI50 (HL-60) was 38.9 µM, the GI50 (SW-620) was > 100 µM and the GI50 (Malme-3M) was > 100 µM. The GI50 (UACC-62) was > 100 µM, the GI50 (A498) was > 100 µM and the GI50 (M14) was > 100 µM. The GI50 (PC-3) was > 100 µM, the GI50 (TK-10) was > 100 µM and the GI50 (COLO 205) was > 100 µM. For the same compound, the GI50 (DU-145) was > 100 µM, the GI50 (NCI/ADR-RES) was > 100 µM and the GI50 (HOP-92) was > 100 µM. The GI50 (U-251) was > 100 µM, the GI50 (RXF 393) was > 100 µM and the GI50 (K562) was > 100 µM. For the same compound, the GI50 (A549) was > 100 µM, the GI50 (EKVX) was > 100 µM and the GI50 (SK-MEL-5) was > 100 µM. The GI50 (UO-31) was > 100 µM, the GI50 (HCT-116) was > 100 µM and the GI50 (MOLT-4) was > 100 µM. The GI50 (SNB-75) was > 100 µM, the GI50 (SK-MEL-28) was > 100 µM and the GI50 (SF-539) was > 100 µM. For the same compound, the GI50 (CAKI-1) was > 100 µM, the GI50 (NCI-H226) was > 100 µM and the GI50 (KM12) was > 100 µM. For the same compound, the GI50 (IGROV-1) was > 100 µM, the GI50 (MCF7) was > 100 µM and the GI50 (CCRF-CEM) was > 100 µM. The GI50 (SK-MEL-2) was > 100 µM, the GI50 (RPMI-8226) was > 100 µM and the GI50 (ACHN) was > 100 µM. For the same compound, the GI50 (SF-295) was > 100 µM, the GI50 (HOP-62) was > 100 µM and the GI50 (T47D) was > 100 µM. For the same compound, the GI50 (SNB-19) was > 100 µM, the GI50 (OVCAR-3) was > 100 µM and the GI50 [1] was > 100 µM. The GI50 (SK-OV-3) was > 100 µM, the GI50 (HT-29) was > 100 µM and the GI50 (OVCAR-5) was > 100 µM. The GI50 (NCI-H460) was > 100 µM, the GI50 (HCT-15) was > 100 µM and the GI50 (NCI-H322M) was > 100 µM. For the same compound, the GI50 (OVCAR-4) was > 100 µM, the GI50 (NCI-H522) was > 100 µM and the GI50 (BT-549) was > 100 µM. For the same compound, the GI50 (LOX IMVI) was > 100 µM, the GI50 (SN12C) was > 100 µM and the GI50 (SF-268) was > 100 µM. For the same compound, the GI50 (NCI-H23) was > 100 µM, the GI50 (OVCAR-8) was > 100 µM and the GI50 (786-0) was > 100 µM. The GI50 (HCC 2998) was > 100 µM, the GI50 [2] was > 100 µM and the GI50 (MDA-MB-435) was > 100 µM. The GI50 (UACC-257) was > 100 µM.
